This is an account of results in ChEMBL document CHEMBL1149785, “Synthesis and biological evaluation of helicid analogues as novel acetylcholinesterase inhibitors” (Eur J Med Chem, 2008).

Activity calls are given as the source filed them. No cut-off for these calls is given here.

Usually IC50 stands for the concentration at which inhibition is half-maximal. What is called Ki is the equilibrium dissociation constant of an inhibitor or competing ligand from its target. A higher Ki goes with weaker binding.

For assay [1], the target named is Cholinesterase (Equus caballus) (UniProt P81908). The assay is described as follows: Inhibition of horse serum BuChE upto 500 uM by Ellman's method. The procedure, abridged:
(§1)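 Modified Ellman assay with acetylthiocholine (AChE) or butyrylthiocholine (BuChE) as substrate, from 0.075 M stock solutions, and DTNB from a 0.01 M stock, in phosphate buffer. Enzyme, DTNB and test compound were pre-incubated for 15 min at 37 °C, then substrate was added. Absorbance was read at 412 nm for 1 min. Five concentrations, normally 10^-4 to 10^-9 M, each in triplicate.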
(In general: Ellman's reagent forms a yellow product with free thiols.)

For the next assay, the target named is Acetylcholinesterase (Electrophorus electricus, UniProt O42275). The assay is described as follows: Inhibition of Electrophorus electricus AChE by Ellman's method.
Chain of Acetylcholinesterase (O42275 whole entry): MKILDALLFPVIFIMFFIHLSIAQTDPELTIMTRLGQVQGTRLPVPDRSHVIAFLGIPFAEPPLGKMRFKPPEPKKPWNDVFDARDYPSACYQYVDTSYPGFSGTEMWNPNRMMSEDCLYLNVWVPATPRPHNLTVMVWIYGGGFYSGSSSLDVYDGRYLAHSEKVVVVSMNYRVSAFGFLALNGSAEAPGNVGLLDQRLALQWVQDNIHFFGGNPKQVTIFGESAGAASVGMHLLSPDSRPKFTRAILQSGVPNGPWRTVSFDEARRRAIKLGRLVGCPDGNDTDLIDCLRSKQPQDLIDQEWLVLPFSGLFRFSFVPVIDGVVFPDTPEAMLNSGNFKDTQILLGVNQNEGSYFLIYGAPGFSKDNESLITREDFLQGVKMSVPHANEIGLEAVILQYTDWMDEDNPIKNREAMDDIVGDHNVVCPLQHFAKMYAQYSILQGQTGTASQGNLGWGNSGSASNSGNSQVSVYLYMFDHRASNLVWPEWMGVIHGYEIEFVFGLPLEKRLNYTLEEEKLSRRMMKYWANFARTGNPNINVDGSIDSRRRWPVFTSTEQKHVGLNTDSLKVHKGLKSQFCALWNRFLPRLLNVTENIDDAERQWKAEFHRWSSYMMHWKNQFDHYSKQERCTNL
For assay [2], the target named is Acetylcholinesterase (Electrophorus electricus) (UniProt O42275). The assay is described as follows: Inhibition of Electrophorus electricus AChE upto 500 uM by Ellman's method. The procedure, abridged:
as §1

The next assay has as its target Cholinesterase (Equus caballus, UniProt P81908). The assay is described as follows: Inhibition of horse serum BuChE by Ellman's method.
Assay [3] addresses 4-aminobutyrate aminotransferase, mitochondrial (Homo sapiens, UniProt P80404). The assay is described as follows: Inhibition of GABA transaminase.

Chain of Acetylcholinesterase (Electrophorus electricus) (O42275 24-633 limits assumed): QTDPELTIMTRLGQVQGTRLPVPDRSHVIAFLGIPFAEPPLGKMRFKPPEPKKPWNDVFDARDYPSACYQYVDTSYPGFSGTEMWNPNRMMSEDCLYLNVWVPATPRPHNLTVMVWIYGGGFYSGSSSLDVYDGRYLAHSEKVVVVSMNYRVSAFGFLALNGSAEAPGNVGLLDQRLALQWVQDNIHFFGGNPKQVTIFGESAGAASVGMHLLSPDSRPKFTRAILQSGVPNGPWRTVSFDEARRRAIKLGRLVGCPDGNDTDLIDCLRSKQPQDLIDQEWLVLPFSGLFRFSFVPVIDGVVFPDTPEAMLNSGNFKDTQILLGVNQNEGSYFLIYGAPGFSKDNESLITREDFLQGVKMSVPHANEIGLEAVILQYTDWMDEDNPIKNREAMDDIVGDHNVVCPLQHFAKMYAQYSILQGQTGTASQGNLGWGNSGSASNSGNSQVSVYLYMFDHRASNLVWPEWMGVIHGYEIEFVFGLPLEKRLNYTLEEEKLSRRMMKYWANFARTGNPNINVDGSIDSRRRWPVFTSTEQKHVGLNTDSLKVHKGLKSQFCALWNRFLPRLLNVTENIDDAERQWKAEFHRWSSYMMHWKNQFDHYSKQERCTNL
Chain of Cholinesterase (P81908 whole entry): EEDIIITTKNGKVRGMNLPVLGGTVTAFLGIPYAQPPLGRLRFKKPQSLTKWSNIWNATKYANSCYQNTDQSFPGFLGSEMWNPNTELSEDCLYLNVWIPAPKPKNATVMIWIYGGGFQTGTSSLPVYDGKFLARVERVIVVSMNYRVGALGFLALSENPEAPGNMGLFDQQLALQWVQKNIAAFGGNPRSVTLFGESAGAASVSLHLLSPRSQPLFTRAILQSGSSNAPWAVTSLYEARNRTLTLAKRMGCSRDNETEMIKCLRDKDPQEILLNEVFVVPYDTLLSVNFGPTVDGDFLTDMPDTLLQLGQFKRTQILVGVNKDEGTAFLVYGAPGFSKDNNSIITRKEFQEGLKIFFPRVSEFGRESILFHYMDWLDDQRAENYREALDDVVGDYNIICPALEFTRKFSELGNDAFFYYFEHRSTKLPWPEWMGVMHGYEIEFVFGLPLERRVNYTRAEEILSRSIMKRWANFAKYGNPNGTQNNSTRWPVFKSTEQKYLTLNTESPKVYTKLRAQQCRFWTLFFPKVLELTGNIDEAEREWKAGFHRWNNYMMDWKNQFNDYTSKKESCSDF
Chain of Cholinesterase (Equus caballus) (P81908 whole entry): as above
Chain of 4-aminobutyrate aminotransferase, mitochondrial (P80404 whole entry): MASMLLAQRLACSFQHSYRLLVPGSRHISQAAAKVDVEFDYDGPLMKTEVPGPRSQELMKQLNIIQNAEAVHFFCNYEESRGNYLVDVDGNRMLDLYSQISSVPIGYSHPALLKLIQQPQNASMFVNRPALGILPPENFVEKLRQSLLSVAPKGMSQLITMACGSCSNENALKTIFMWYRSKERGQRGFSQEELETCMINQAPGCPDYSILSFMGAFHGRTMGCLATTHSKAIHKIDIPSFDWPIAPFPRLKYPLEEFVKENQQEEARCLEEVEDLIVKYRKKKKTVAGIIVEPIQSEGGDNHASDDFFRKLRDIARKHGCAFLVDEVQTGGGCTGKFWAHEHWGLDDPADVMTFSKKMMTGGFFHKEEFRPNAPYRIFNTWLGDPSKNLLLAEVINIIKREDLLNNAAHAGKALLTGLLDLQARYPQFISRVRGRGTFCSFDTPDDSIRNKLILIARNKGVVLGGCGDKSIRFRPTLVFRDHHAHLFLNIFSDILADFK

For the compound `CO/N=C\c1ccc(O[C@@H]2O[C@H](CO)[C@@H](O)[C@H](O)[C@H]2O)cc1`, in assay [1], the result was inactive. On Acetylcholinesterase, this compound gave a 50% inhibitory concentration (IC50) of 0.49 µM and a Ki of 130 nM.
For the compound `CC(=O)OC[C@H]1O[C@@H](O[C@H]2[C@H](OC(C)=O)[C@@H](OC(C)=O)[C@H](Oc3ccc(C=O)cc3)O[C@@H]2COC(C)=O)[C@H](OC(C)=O)[C@@H](OC(C)=O)[C@H]1OC(C)=O`, the outcome in assay [1] and in assay [2] was inactive.
Regarding `CC(=O)OC[C@H]1O[C@@H](Oc2ccc(/C=N/NC(N)=S)cc2)[C@H](OC(C)=O)[C@@H](OC(C)=O)[C@@H]1OC(C)=O`, in assay [1], the result was inactive. This compound also yielded an IC50 against Acetylcholinesterase of 21.5 µM.
`CC(=O)OC[C@H]1O[C@@H](Oc2ccc(C=O)cc2)[C@H](OC(C)=O)[C@H](OC(C)=O)[C@@H]1OC(C)=O`: the outcome in assay [1] and in assay [2] was inactive.
Regarding `NC(=S)N/N=C/c1ccc(O[C@@H]2O[C@H](CO)[C@@H](O)[C@H](O)[C@H]2O)cc1`, in assay [1], the result was inactive. For the same compound, the IC50 on Acetylcholinesterase amounted to 22.9 µM.
`CO/N=C\c1ccc(O[C@@H]2O[C@H](COC(C)=O)[C@@H](OC(C)=O)[C@H](OC(C)=O)[C@H]2OC(C)=O)cc1`: the result in assay [1] was inactive. This compound gave an IC50 against Acetylcholinesterase of 15.1 µM.
With `CC(=O)OC[C@H]1O[C@@H](Oc2ccc(/C=N/O)cc2)[C@H](OC(C)=O)[C@@H](OC(C)=O)[C@@H]1OC(C)=O`, the result in assay [1] was inactive.
On to `O=Cc1ccc(O[C@@H]2OC[C@@H](OC(=O)c3ccccc3)[C@H](OC(=O)c3ccccc3)[C@H]2OC(=O)c2ccccc2)cc1`, for which the outcome in assay [1] was inactive. Also, at Acetylcholinesterase, inhibition was half-maximal at 35 µM (IC50).
As to `OC[C@H]1O[C@@H](Oc2ccc(/C=N/O)cc2)[C@H](O)[C@@H](O)[C@@H]1O`, in assay [1], the outcome was inactive.
Consider `O=Cc1ccc(O[C@@H]2O[C@H](CO)[C@@H](O)[C@@H](O)[C@H]2O)cc1`, for which the result in assay [1] and in assay [2] was inactive.
As to `CC(=O)OC[C@H]1O[C@@H](Oc2ccc(C=O)cc2)[C@H](OC(C)=O)[C@@H](OC(C)=O)[C@H]1OC(C)=O`, in assay [1], the outcome was inactive. The same compound registered a concentration for half-maximal inhibition (IC50) at Acetylcholinesterase of 45.4 µM.
Turning to `CO/N=C\c1ccc(O[C@@H]2OC[C@@H](OC(=O)c3ccccc3)[C@@H](OC(=O)c3ccccc3)[C@H]2OC(=O)c2ccccc2)cc1`, the IC50 on Acetylcholinesterase is 3.08 µM; against Cholinesterase, 45.8 µM.
Turning to `NC(=S)N/N=C/c1ccc(O[C@@H]2OC[C@@H](OC(=O)c3ccccc3)[C@@H](OC(=O)c3ccccc3)[C@H]2OC(=O)c2ccccc2)cc1`, the IC50 at Acetylcholinesterase was found to be 46.4 µM; at Cholinesterase, 71.8 µM.
`NC(=O)N/N=C/c1ccc(O[C@@H]2O[C@H](CO)[C@@H](O)[C@H](O)[C@H]2O)cc1`: the result in assay [1] was inactive. Further, the midpoint of inhibition on Acetylcholinesterase, the IC50, lay at 121 µM.
Regarding `NC(=O)N/N=C/c1ccc(O[C@@H]2OC[C@@H](OC(=O)c3ccccc3)[C@@H](OC(=O)c3ccccc3)[C@H]2OC(=O)c2ccccc2)cc1`, the IC50 is 7.07 µM at Acetylcholinesterase and 48.7 µM at Cholinesterase.
As for `O=Cc1ccc(O[C@@H]2OC[C@@H](O)[C@@H](O)[C@H]2O)cc1`, the result in assay [1] was inactive. On Acetylcholinesterase, this compound gave an IC50 of 0.2 µM and a Ki of 510 nM.
Regarding `O=Cc1ccc(O[C@@H]2O[C@H](CO)[C@@H](O)[C@H](O)[C@H]2O)cc1`, in assay [1], the outcome was inactive. At Acetylcholinesterase, this compound gave an IC50 of 0.45 µM and a Ki of 730 nM.
In turn, `O=Cc1ccc(O)cc1` [4-HYDROXYBENZALDEHYDE] showed an IC50 in assay [3] of 33.6 µM. This lies in the double-digit micromolar range.
On to `O=Cc1ccc(O[C@@H]2OC[C@@H](OC(=O)c3ccccc3)[C@@H](OC(=O)c3ccccc3)[C@H]2OC(=O)c2ccccc2)cc1`, for which the IC50 at Acetylcholinesterase was determined as 14 µM; against Cholinesterase it was 64.3 µM.
As for `CC(=O)OC[C@H]1O[C@@H](Oc2ccc(C=O)cc2)[C@H](OC(C)=O)[C@@H](OC(C)=O)[C@@H]1OC(C)=O`, the outcome in assay [1] was inactive. At Acetylcholinesterase, this compound yielded an IC50 of 1.5 µM.
`CC(=O)OC[C@H]1O[C@@H](Oc2ccc(/C=N/NC(N)=O)cc2)[C@H](OC(C)=O)[C@@H](OC(C)=O)[C@@H]1OC(C)=O`: the result in assay [1] was inactive. Also, half-maximal inhibition against Acetylcholinesterase (IC50) required 143 µM.
